From paper PMC11646436 (International Journal of Nanomedicine, 2024)

Assays:
[1] = system: PANC-1 cells; assay: MTT cytotoxicity assay; type: cell-based, Human
[2] = system: AsPC-1 cells; assay: Cellular accumulation by LC-MS/MS; type: cell-based, Human; conditions: AsPC-1, 10 μM, 48 h; Gem (Gem group), Gem and tcGem (LipotcGem group)
Summary of the method: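 AsPC-1 cells were seeded at 5×10^6 per 10 cm dish overnight and exposed to 10 μM test compound for 12, 24 or 48 h. Cells were washed, counted and sonicated at 4°C in methanol-water (1:1). Parent nucleoside and prodrug were quantified by LC-MS/MS on a C8 UPLC column. The gradient was water/acetonitrile with 0.1% formic acid at 0.2 mL/min.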

[3] = system: AsPC-1 cells; assay: Transwell cell invasion assay; type: cell-based, Human; conditions: AsPC-1, 1 μM, 48 h
Summary of the method: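 AsPC-1 cells (1×10^4) were placed in serum-free medium in the upper chamber of 8-μm-pore transwells, with complete medium below, and treated with 1 μM test compound for 48 h. Cells on the upper membrane surface were swabbed off. Cells on the lower surface were stained with 0.5% crystal violet and counted per field under bright-field microscopy. Mean ± SD, n = 3.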

[4] = system: AsPC-1-luc orthotopic xenograft; assay: Pharmacodynamics in AsPC-1-luc orthotopic xenograft model; type: in vivo, BALB/c nude mice
Summary of the method: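 AsPC-1-luc cells were grown in RPMI-1640 with 10% FBS and 0.5 μg/mL puromycin. Under anaesthesia, 3×10^6 cells in 25 μL were injected into the pancreas of BALB/c nude mice. On day 7, luciferase substrate was given i.p. and mice were IVIS-imaged within 5 min, then grouped by bioluminescence. Dosing was i.v., Q3D × 6: 5% glucose, parent drug 10 mg/kg, or liposomal test compound 5 mg/kg. Mice were imaged on Days 17 and 27, followed by ex vivo organ imaging.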

[5] = system: AsPC-1 cells; assay: MTT cytotoxicity assay; type: cell-based; conditions: Homo sapiens, ASPC1, 48 h, AsPC-1, 48 h incubation, 2×10^4 cells per well
Summary of the method: (§1)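 Seeding was 2×10^4 per well for AsPC-1 and 1×10^4 for PANC-1, BxPC-3, Mia PaCa-2 and SU.86.86; cells adhered for 24 h at 37°C in 5% CO2. Test compound was given at 0.01, 0.1, 1, 10 and 100 μM for 48 h. MTT (5 mg/mL stock in PBS) was added for 4 h, dissolved in DMSO, and read at 490 nm. Viability was calculated against drug-free cells and cell-free blanks. Mean ± SD, n = 3.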

[6] = system: AsPC-1 cells; assay: Cell cycle analysis by flow cytometry; type: cell-based, Human; conditions: AsPC-1, 10 μM, 24 h
Summary of the method: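 AsPC-1 cells were seeded at 5×10^5 per well in 6-well plates and exposed to 10 μM test compound. They were then fixed overnight in cold 70% ethanol, stained with propidium iodide containing RNase A in the dark at room temperature, and analysed by flow cytometry for cell-cycle phase percentages. Mean ± SD, n = 3.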

[7] = system: AsPC-1 subcutaneous xenograft; assay: Pharmacodynamics in AsPC-1 subcutaneous xenograft model; type: in vivo, BALB/c nude mice
Summary of the method: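 Female BALB/c nude mice (18–20 g) received 5×10^6 AsPC-1 cells subcutaneously in the right flank. At ~100 mm3 they were sorted by volume and randomised into three groups. Dosing was i.v., Q3D × 6: 5% glucose vehicle, parent drug 10 mg/kg, or liposomal test compound 5 mg/kg. Tumour volume and body weight were followed throughout. Tumours were weighed on Day 30, one week after the last dose, and organs were taken for H&E. n = 5.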

[8] = system: Mia PaCa-2 cells; assay: MTT cytotoxicity assay; type: cell-based; conditions: Homo sapiens
[9] = Tissue distribution in AsPC-1 tumor-bearing mice; type: in vivo, BALB/c nude mice; conditions: i.v. 38 μmol/kg
Summary of the method: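 BALB/c nude mice carrying subcutaneous AsPC-1 tumours (5×10^6 cells, right flank; 300–500 mm3) received one i.v. bolus at an equimolar 38 μmol/kg (parent drug 10 mg/kg; liposomal prodrug 19 mg/kg). After cardiac perfusion, tumour, heart, liver, spleen, lung, kidney and pancreas were collected at 0.5, 4, 8, 12 and 24 h. Parent nucleoside and prodrug were measured by LC-MS/MS.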

[10] = system: SU.86.86 cells; assay: MTT cytotoxicity assay; type: cell-based; conditions: Homo sapiens, SU.86.86, 48 h
Summary of the method: as §1

[11] = system: BxPC-3 cells; assay: MTT cytotoxicity assay; type: cell-based; conditions: Homo sapiens, BXPC-3, 48 h
Summary of the method: as §1

Nc1ccn([C@@H]2O[C@H](CO)[C@@H](O)C2(F)F)c(=O)n1 [Gem, Gemcitabine]
IC50 ([1]; Homo sapiens, PANC-1, 48 h): > 100 µM | cell viability ([1]; PANC-1, lower cell densities and extended exposure time): above 50% | intracellular accumulation [2]: 0.0015 nmol/10^6 cells | invading cells [3]: 129 ± 27 cells per field | metastatic burden (bioluminescent signals, liver and intestine) ([4]; Day 27, ex vivo): moderate | tumor inhibition rate (TIR) ([4]; orthotopic model, i.v. Q3D × 6, Gem 10 mg/kg, LipotcGem 5 mg/kg): 50% | IC50 [5]: > 100 µM | Percentage of cells (%) S [6]: 35% | tumor inhibition rate (TIR), tumor weight ([7]; Day 30, i.v. Q3D × 6, Gem 10 mg/kg, LipotcGem 5 mg/kg): 49% | tumor inhibition rate (TIR), tumor volume ([7]; i.v. Q3D × 6, Gem 10 mg/kg, LipotcGem 5 mg/kg): 50% | body weight ([7]; subcutaneous model, throughout treatment): No significant weight loss | IC50 ([8]; MIA PaCa-2, 48 h): > 100 µM | IC50 ([8]; MIA PaCa-2, 72 h): 73.5 µM | concentration in tumors ([9]; 8 h, Gem (Gem group), Gem and tcGem (LipotcGem group)): 0.004 µmol/g | Gem concentration in tumor tissues and plasma over time [9]: undetectable beyond 8 h | IC50 [10]: > 100 µM | IC50 [11]: 4.35 µM
